Data: ChEMBL document CHEMBL3352032, “Antiplasmodial activity of new 4-aminoquinoline derivatives against chloroquine resistant strain” (Bioorg Med Chem, 2014)

Assays:
Plasmodium falciparum [1] = assay: Antiplasmodial activity against chloroquine-resistant Plasmodium falciparum K1 after 72 hrs by SYBR Green-1 staining-based fluorescence assay; type: functional, organism-based; settings: K1, 72 h
Procedure, shortened: (§1)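 Compounds were dissolved in DMSO as 10 mM stocks and two-fold serially diluted. Dilutions were incubated with a 1.0% parasitized cell suspension at 0.8% parasitemia, using an asynchronous culture with more than 80% ring stages. Incubation was 72 h at 37 °C in 5% CO2/air. Lysis buffer with 2x SYBR Green-1 was then added for 1 h at 37 °C, and fluorescence (RFU) was read at 485±20 nm.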

Plasmodium falciparum [2] = assay: Antiplasmodial activity against chloroquine-sensitive Plasmodium falciparum 3D7 after 72 hrs by SYBR Green-1 staining-based fluorescence assay; type: functional, organism-based; settings: 3D7, 72 h; procedure, shortened: as §1
Plasmodium falciparum [3] = assay: Resistance index, ratio of IC50 for chloroquine-resistant Plasmodium falciparum K1 to IC50 for chloroquine-sensitive Plasmodium falciparum 3D7; type: functional
Procedure, shortened: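 The index is the IC50 against K1 divided by the IC50 against 3D7. Both IC50s come from the 72 h SYBR Green-1 fluorescence assay: two-fold serial dilutions from 10 mM DMSO stocks, 1.0% parasitized cells at 0.8% parasitemia (>80% rings), 37 °C, 5% CO2.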

[4] = Selectivity index, ratio of CC50 for African green monkey Vero cells to IC50 for Plasmodium falciparum; type: functional
Procedure, shortened: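 Vero cells exposed to compound dilutions for 72 h; cytotoxicity read by MTT, CC50 by nonlinear regression of dose-response curves. Antiplasmodial IC50 from P. falciparum asynchronous culture (>80% rings, 0.8% parasitemia, 1% hematocrit suspension), twofold serial dilutions, 72 h at 37 °C, 5% CO2, SYBR Green I fluorescence. SI = CC50/IC50.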

[5] = Association constant, log K of the compound in aqueous DMSO at pH 7.5 assessed as complex formation by UV spectrophotometry; type: physicochemical; settings: buffer
Procedure, shortened: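 Spectrophotometric titration of hematin with compound in 40% aqueous DMSO, 20 mM HEPES, pH 7.5, 25 °C; hematin monomeric under these conditions. Association constant fitted for 1:1 compound:hematin complex. Means ± SD from at least three experiments in duplicate.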

[6] = Inhibition of beta-hematin formation assessed as inhibition of hemozoin formation by UV spectrophotometry; type: physicochemical
Procedure, shortened: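 β-Hematin polymerization induced by 1-oleoyl-rac-glycerol, read at 405 nm by UV spectrophotometry. Triplicate values expressed as percent inhibition relative to drug-free hemozoin formation. IC50 in millimolar equivalents of compound relative to hemin, from sigmoidal dose-response non-linear regression. Means ± SD from at least three experiments in duplicate.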

SMILES | IC50 (Plasmodium falciparum [1]) [nM] | IC50 (Plasmodium falciparum [2]) [nM] | Ratio IC50 (Plasmodium falciparum [3]) | Ratio CC50/IC50 [4] | log K [5] | IC50 [6] [mMequiv] | inhibition (INH) [6]
CC(C)(C)OC(=O)N[C@@H](Cc1ccccc1)C(=O)C=[N+]=[N-] | 55.3 |  |  |  |  |  | 
CN1CCN(C(=O)[C@H](Cc2ccccc2)Nc2ccnc3cc(Cl)ccc23)CC1 | 116 | 109 | 1.06 | 429 | 5.11 | 0.6619 | Dose-dependent effect
C[C@H](O)[C@H](Nc1ccnc2cc(Cl)ccc12)C(=O)N1CCN(C)CC1 | > 1380 | 142 | >9.67 | 1934 | 6.07 | 0.3837 | Dose-dependent effect
C[C@H](Nc1ccnc2cc(Cl)ccc12)C(=O)NCCN1CCCCC1 | > 500 | 64.1 | >7.8 | 3025 | 5.73 | 0.2166 | Dose-dependent effect
CCN(CC)CCCC(C)Nc1ccnc2cc(Cl)ccc12 (centres undefined) [CHLOROQUINE] |  |  |  |  | 5.52 | 0.17 | 
C[C@H](Nc1ccnc2cc(Cl)ccc12)C(=O)N1CCN(C)CC1 | 207 | 73.8 | 2.79 | 2900 | 5.36 | 0.1677 | Dose-dependent effect
CC[C@H](C)[C@H](NC(=O)OC(C)(C)C)C(=O)C=[N+]=[N-] | 168 |  |  |  |  |  | 
CN1CCN(C(=O)[C@H](CO)Nc2ccnc3cc(Cl)ccc23)CC1 | 925 | 116 | 7.96 | 1976 | 5.68 | 0.3604 | Dose-dependent effect
CN1CCN(C(=O)CC[C@H](Cc2ccccc2)Nc2ccnc3cc(Cl)ccc23)CC1 | 71.2 | 11.5 | 6.18 | 11350 | 5.32 | 0.1961 | Dose-dependent effect
CN1CCN(C(=O)CCNc2ccnc3cc(Cl)ccc23)CC1 | 398 | 35.9 | 11.1 | 6472 | 6.43 | 0.3293 | Dose-dependent effect
CN1CCN(C(=O)C[C@H](Cc2ccccc2)Nc2ccnc3cc(Cl)ccc23)CC1 | 55.3 | 19.2 | 2.87 | 5846 | 5.8 | 0.1739 | Dose-dependent effect
CSCC[C@H](Nc1ccnc2cc(Cl)ccc12)C(=O)N1CCN(C)CC1 | 129 | 58.4 | 2.2 | 3821 | 5.04 | 0.3595 | Dose-dependent effect
CN1CCN(C(=O)[C@H](Cc2c[nH]c3ccccc23)Nc2ccnc3cc(Cl)ccc23)CC1 | 262 | 223 | 1.17 | 392 | 6.36 | 0.3302 | Dose-dependent effect
C[C@H](Nc1ccnc2cc(Cl)ccc12)C(=O)N1CCN(c2ccccc2)CC1 | > 500 | > 500 |  |  | 5.94 | 0.2082 | Dose-dependent effect
CCN(CC)CCCNC(=O)[C@H](C)Nc1ccnc2cc(Cl)ccc12 | > 500 | 82.6 | >6.05 | 2585 | 5.27 | 0.2145 | Dose-dependent effect
C[C@H](Nc1ccnc2cc(Cl)ccc12)C(=O)NCCCN(C)C | > 500 | 142 | >3.51 | 2606 | 5.34 | 0.176 | Dose-dependent effect
CC(C)C[C@H](Nc1ccnc2cc(Cl)ccc12)C(=O)N1CCN(C)CC1 | 147 | 60.2 | 2.44 | 905 | 5.38 | 0.2283 | Dose-dependent effect
CC(C)[C@H](Nc1ccnc2cc(Cl)ccc12)C(=O)N1CCN(C)CC1 | 599 | 271 | 2.21 | 1023 | 6.39 | 0.2349 | Dose-dependent effect
CCN(CC)CCNC(=O)[C@H](C)Nc1ccnc2cc(Cl)ccc12 | > 500 | 35.4 | >14.13 | 5834 | 6.03 | 0.1531 | Dose-dependent effect
CN1CCN(C(=O)CNc2ccnc3cc(Cl)ccc23)CC1 | 177 | 149 | 1.18 | 1566 | 7.34 | 0.1915 | Dose-dependent effect
CC[C@H](C)[C@@H](CC(=O)N1CCN(C)CC1)Nc1ccnc2cc(Cl)ccc12 | 168 | 33 | 5.08 | 7613 | 6.26 | 0.2197 | Dose-dependent effect
CC[C@H](C)[C@H](Nc1ccnc2cc(Cl)ccc12)C(=O)N1CCN(C)CC1 | 365 | 83.8 | 4.34 | 2188 | 5.72 | 0.2295 | Dose-dependent effect
CC(C)[C@H](CC(=O)N1CCN(C)CC1)Nc1ccnc2cc(Cl)ccc12 | 324 | 44.1 | 7.33 | 6045 | 5.33 | 0.2286 | Dose-dependent effect
CN1CCN(C(=O)CCCNc2ccnc3cc(Cl)ccc23)CC1 | 781 | 65.1 | 11.99 | 4432 | 6.52 | 0.2023 | Dose-dependent effect
